Assay results taken from ChEMBL document CHEMBL3045078, “Insecticidal effect and chemical composition of the volatile oil from Bergenia ligulata” (2011).
Active and inactive are the calls of the source. No cut-off for these calls is given here.

Columns and labels:
Drosophila melanogaster [1] = experiment: Adulticidal activity against adult Drosophila melanogaster (males/females 1:1 ratio) assessed as mortality measured after 3 hr; assay type: functional
Procedure, shortened: (§1)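 Topical dose applied to the abdomen of ice-immobilised adults, 5–7 days old, in 0.5 μL acetone. Controls received acetone only. Flies were held at 25 °C, RH >60%, on a 12 h light/dark cycle. Thirty flies per dose, three replicates. Survival was recorded 3 h after treatment. Mortality means inability to move, with recovery checked.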

Drosophila melanogaster [2] = experiment: Adulticidal activity against adult Drosophila melanogaster (males/females 1:1 ratio) assessed as mortality at 2 ng/adult measured after 3 hr; assay type: functional, organism-based; procedure, shortened: as §1
Drosophila melanogaster [3] = experiment: Adulticidal activity against adult Drosophila melanogaster (males/females 1:1 ratio) assessed as mortality at 1 ng/adult measured after 3 hr; assay type: functional, organism-based
Drosophila melanogaster [4] = experiment: Adulticidal activity against adult Drosophila melanogaster (males/females 1:1 ratio) assessed as mortality at 0.5 ng/adult measured after 3 hr; assay type: functional, organism-based
Drosophila melanogaster [5] = experiment: Adulticidal activity against adult Drosophila melanogaster (males/females 1:1 ratio) assessed as mortality at 20 ng/adult measured after 3 hr; assay type: functional, organism-based; procedure, shortened: as §1

Structure (SMILES)	LD50 (Drosophila melanogaster [1])	Activity (Drosophila melanogaster [2])	Activity (Drosophila melanogaster [3])	Activity (Drosophila melanogaster [4])	Activity (Drosophila melanogaster [5])
COc1ccc2c(c1OC)CN1CCc3cc4c(cc3[C@@H]1C2)OCO4 [CANADINE]	2.5 µg				
C[C@@H]1CC[C@H]2[C@H](C)CC[C@@H](c3ccoc3)N2C1 [(-)-7-EPI-DEOXYNUPHARIDINE]	0.9 µg				
C[C@H]1CC=CC(=O)O1 [(+)-(6S)-PARASORBIC ACID]	1.44 µg	Active	inactive	inactive	Active
C=C(C)[C@H]1Cc2c(ccc3c2O[C@@H]2COc4cc(OC)c(OC)cc4[C@@H]2C3=O)O1 [ROTENONE]	3.68 µg				
